Source: publication PMC6175093 (Journal of Clinical Pharmacology, 2018)
Read-outs that look alike come from different tables or passages of the source.

What was measured:
[1] = format: in vivo, human; settings: metabolite; for t½: mean (SD); for Tmax: median (minimum, maximum)
In short: (§1)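 Randomized two-sequence crossover in healthy adults, ≥10-day washout. Single oral 4-mg rosiglitazone was given alone on day 1, or on day 3 of the test compound regimen (1250 mg loading dose on day 1, then 750 mg once daily for 7 more days), after a 10-h fast. K2EDTA blood was drawn predose to 120 h and plasma stored at ~−70°C. LC-MS/MS, LLOQ 0.500 ng/mL. GMR (90%CI) came from a linear mixed effect model.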

[2] = format: in vivo, human; settings: for AUC / AUC_%Extrap_obs: geometric mean (CV%)
In short: as §1

[3] = Safety and tolerability in phase 1 study; format: in vivo, human
In short: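 Healthy adults in a two-period crossover: single oral 4-mg rosiglitazone alone, and the test compound (1250 mg on day 1, 750 mg daily for 7 days) with rosiglitazone on day 3. Dosing was fasted. Adverse events were recorded from informed consent until 14 days after the last dose and graded by intensity.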

[4] = phase 1 drug‐drug interaction study; cited from earlier work
[5] = system: Candida and Aspergillus species clinical isolates; settings: cited from earlier work
[6] = system: CYP2C8; test: In vitro CYP2C8 inhibition; format: in vitro ADME
[7] = Phase 1 study: plasma PK of SCY‐078 after loading dose and repeat daily doses; format: in vivo, human
In short: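 Healthy adults fasted 10 h, then took the oral test compound: 1250-mg loading dose on day 1, then 750 mg once daily for 7 more days. Blood was drawn predose and 0.5–24 h on day 1, predose and 0.5–16 h on day 3, and as troughs before dosing on days 4–8. K2EDTA plasma was centrifuged at 2000 g and stored at ~−70°C. Validated LC-MS/MS, LLOQ 5.00 ng/mL.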

[8] = cited from earlier work
[9] = system: CYP2C8; settings: inhibition of CYP2C8‐mediated N‐desethyl‐amodiaquine activity; ref Wring SA, Park SM, unpublished data on file; cited from earlier work
[10] = system: Candida species; settings: in vivo murine models for invasive fungal infections with Candida species; cited from earlier work
[11] = system: other CYP isoforms; settings: ref Wring SA, Park SM, unpublished data on file; cited from earlier work
[12] = rosiglitazone 4 mg + SCY‐078 750 mg, day 3, n = 17, geometric mean (CV%)
[13] = rosiglitazone 4 mg + SCY‐078 750 mg, day 3, n = 17
[14] = rosiglitazone 4 mg alone, day 1, n = 17, geometric mean (CV%)
[15] = rosiglitazone 4 mg alone, day 1, n = 17
[16] = both, human, plasma, oral, 4 mg
[17] = all treatments pooled, 24 subjects
[18] = both, human, plasma, po, 1250 mg

O=C1NC(=O)C(Cc2ccc(OCCNc3ccccn3)cc2)S1 (stereo not shown) [N‐Desmethylrosiglitazone, N‐desmethylrosiglitazone]
AUC ([1]; 0 to infinity, rosiglitazone 4 mg + SCY‐078 750 mg, day 3, n = 17, geometric mean (CV%)): 2260 (15.5) μg·hr/mL
AUC0‐24h GMR rosiglitazone + SCY‐078 vs rosiglitazone alone ([1]; geometric mean ratio (90%CI)): 0.97 (0.89‐1.06)
AUC0‐last GMR rosiglitazone + SCY‐078 vs rosiglitazone alone ([1]; geometric mean ratio (90%CI)): 1.03 (0.95‐1.12)
AUC GMR rosiglitazone + SCY‐078 vs rosiglitazone alone ([1]; geometric mean ratio (90%CI)): 1.03 (0.95‐1.12)
Cmax GMR rosiglitazone + SCY‐078 vs rosiglitazone alone ([1]; geometric mean ratio (90%CI)): 0.97 (0.88‐1.07)
AUC0‐24h [1, 12]: 1.31 µg·h/mL
AUC0‐last [1, 12]: 2.24 µg·h/mL
AUC_%Extrap_obs [1, 12]: 0.90 (45.6) %
Cmax [1, 12]: 70.4 (16.4) ng/mL
t½ [1, 13]: 15.2 (2.3) h
Tmax [1, 13]: 8.0 (6.0, 16.0) h
AUC0‐24h [1, 14]: 1.34 µg·h/mL
AUC0‐last [1, 14]: 2.17 µg·h/mL
AUC_%Extrap_obs [1, 14]: 0.91 (52.4) %
Cmax [1, 14]: 72.8 (17.6) ng/mL
t½ [1, 15]: 14.5 (2.4) h
Tmax [1, 15]: 6.0 (4.0, 12.0) h

CN(CCOc1ccc(CC2SC(=O)NC2=O)cc1)c1ccccn1 (stereo not shown) [Rosiglitazone, rosiglitazone]
Cmax [2, 16]: 295 ng/mL
Tmax [2, 16]: 0.5 h
half-life [2, 16]: 3.7 h
AUC ([2]; both, human, plasma, oral, AUC0‐24h, rosiglitazone 4 mg + SCY‐078 750 mg, day 3, n = 17): 1420 µg·h/mL
AUC ([2]; both, human, plasma, oral, AUC0‐last, rosiglitazone 4 mg + SCY‐078 750 mg, day 3, n = 17): 1440 µg·h/mL
AUC0‐24h GMR rosiglitazone + SCY‐078 vs rosiglitazone alone ([2]; geometric mean ratio (90%CI)): 0.98 (0.89‐1.08)
AUC0‐last GMR rosiglitazone + SCY‐078 vs rosiglitazone alone ([2]; geometric mean ratio (90%CI)): 0.99 (0.90‐1.10)
AUC GMR rosiglitazone + SCY‐078 vs rosiglitazone alone ([2]; geometric mean ratio (90%CI)): 0.99 (0.90‐1.10)
Cmax GMR rosiglitazone + SCY‐078 vs rosiglitazone alone ([2]; geometric mean ratio (90%CI)): 0.80 (0.70‐0.90)
AUC_%Extrap_obs [2, 13]: 0.71 (62.2) %
AUC_%Extrap_obs [2, 15]: 0.58 (74.3) %
treatment‐emergent AE: diarrhea ([3]; all treatments pooled (rosiglitazone alone and with SCY‐078), 24 subjects): 58.3%
serious AEs and deaths [3, 17]: no serious AEs
treatment‐emergent AE: abdominal pain [3, 17]: 41.7%
treatment‐emergent AE: contact dermatitis [3, 17]: 8.3%
treatment‐emergent AE: dizziness [3, 17]: 8.3%
treatment‐emergent AE: headache [3, 17]: 16.7%
treatment‐emergent AE: menstruation irregularity [3, 17]: 12.5%
treatment‐emergent AE: nausea [3, 17]: 41.7%
treatment‐emergent AE: somnolence [3, 17]: 8.3%
treatment‐emergent AE: vomiting [3, 17]: 25%
tolerability ([3]; rosiglitazone in the presence and absence of repeat doses of SCY‐078, healthy subjects): generally well tolerated

CC(C)[C@@H](C)[C@@]1(C)CC[C@]2(C)[C@H]3CC[C@@H]4[C@@]5(COC[C@@]4(C)[C@@H](OC[C@](C)(N)C(C)(C)C)[C@H](n4ncnc4-c4ccncc4)C5)C3=CC[C@@]2(C)[C@@H]1C(=O)O [SCY‐078]
interaction with tacrolimus [4]: no clinically relevant interaction
in vitro activity against Candida and Aspergillus species clinical isolates [5]: potent in vitro activity
activity against azole‐resistant, most echinocandin‐resistant, and multidrug‐resistant strains of Candida species ([5]; in vitro): retained activity
unbound concentration in plasma as % of the CYP2C8 IC50 ([6]; day 3 Cmax, based on 99.7% binding to plasma proteins): ~3%
plasma Cmax exceeds the in vitro CYP2C8 IC50 ([6]; day 3 total Cmax vs IC50): approximately 4 fold
Tmax ([7]; both, human, plasma, oral): 6 h
AUC [7, 18]: 11.6 µg·h/mL
Tmax [7, 18]: 6 h
concentration at 24 h [7, 18]: 294 ng/mL
Cmax ([7]; both, human, plasma, po, 1250 mg, Cmax, day 1, oral 1250‐mg loading dose, fasted, geometric mean (CV%)): 783 ng/mL
maximum concentration in plasma ([7]; day 3, once‐daily oral regimen, molar equivalent of ∼0.93 μg/mL): 1.28 µM
absorption ([7]; following the loading dose and repeated daily doses): well absorbed
binding to plasma proteins [8]: 99.7%
IC50 [9]: ~0.3 µM
efficacy target exposure [10]: 11.2 μg·h^2/mL
IC50 values for other CYP isoforms, fold higher than CYP2C8 [11]: > 5 fold
